According to ChEMBL document CHEMBL1255362, “Mutations in human immunodeficiency virus type 1 integrase confer resistance to the naphthyridine L-870,810 and cross-resistance to the clinical trial drug GS-9137” (Antimicrob Agents Chemother, 2008):

Legend:
Format in all cases: functional, organism-based
[1] = test system: Human immunodeficiency virus 1; test: Antiviral activity against HIV 1 3B harboring integrase L34M mutant infected in MT-4 cells assessed as inhibition of virus-induced cytopathic effect by MTT assay selected after 40 passages in presence of compound; conditions: Human immunodeficiency virus 1, 3B, MT4
Method in brief: (§1)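 MT-4 cells (RPMI 1640, 10% heat-inactivated FCS, 2 mM L-glutamine, 37°C, 5% CO2) infected with 100 to 300 CCID50 of virus, titrated on MT-4 cells. Fivefold serial drug dilutions were present during infection. Protection from viral CPE was read by MTT reduction to formazan, measured spectrophotometrically. IC50 is the concentration giving 50% protection.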

[2] = test system: Human immunodeficiency virus 1; test: Antiviral activity against HIV 1 3B harboring integrase E92Q, S230N and L34M triple mutant infected in MT-4 cells assessed as inhibition of virus-induced cytopathic effect by MTT assay selected after 60 passages in presence of compound; conditions: Human immunodeficiency virus 1, 3B, MT4; method in brief: as §1
[3] = test system: Human immunodeficiency virus 1; test: Antiviral activity against HIV 1 3B infected in MT-4 cells assessed as inhibition of virus-induced cytopathic effect by MTT assay; conditions: Human immunodeficiency virus 1, 3B, MT4; method in brief: as §1
[4] = test system: Human immunodeficiency virus 1; test: Antiviral activity against HIV 1 NL4.3 assessed as inhibition of virus-induced cytopathic effect by MTT assay; conditions: Human immunodeficiency virus 1, NL4.3; method in brief: as §1
[5] = test system: Human immunodeficiency virus 1; test: Antiviral activity against HIV 1 RIN harboring integrase gene infected in MT-4 cells assessed as inhibition of virus-induced cytopathic effect by MTT assay after 20 passages selected in presence of compound; conditions: Human immunodeficiency virus 1, RIN, MT4
[6] = test system: Human immunodeficiency virus 1; test: Antiviral activity against HIV 1 NL4.3 harboring integrase L74M mutant infected in human MT-4 cells assessed as inhibition of virus-induced cytopathic effect by MTT assay; conditions: Human immunodeficiency virus 1, NL4.3, MT4; method in brief: as §1
[7] = test system: Human immunodeficiency virus 1; test: Antiviral activity against HIV 1 NL4.3 integrase S230N mutant infected in human MT-4 cells assessed as inhibition of virus-induced cytopathic effect by MTT assay; conditions: Human immunodeficiency virus 1, NL4.3, MT4; method in brief: as §1
[8] = test system: Human immunodeficiency virus 1; test: Antiviral activity against HIV 1 RIN HIV 1 RIN harboring integrase gene infected in MT-4 cells assessed as inhibition of virus-induced cytopathic effect by MTT assay after 40 passages selected in presence of compound; conditions: Human immunodeficiency virus 1, RIN, MT4; method in brief: as §1
[9] = test system: Human immunodeficiency virus 1; test: Antiviral activity against HIV 1 RIN harboring integrase gene infected in MT-4 cells assessed as inhibition of virus-induced cytopathic effect by MTT assay; conditions: Human immunodeficiency virus 1, RIN, MT4; method in brief: as §1
[10] = test system: Human immunodeficiency virus 1; test: Antiviral activity against HIV 1 3B harboring integrase E92Q S230N double mutant infected in MT-4 cells assessed as inhibition of virus-induced cytopathic effect by MTT assay selected after 20 passages in presence of compound; conditions: Human immunodeficiency virus 1, 3B, MT4; method in brief: as §1
[11] = test system: Human immunodeficiency virus 1; test: Antiviral activity against HIV 1 NL4.3 integrase E92Q mutant infected in human MT-4 cells assessed as inhibition of virus-induced cytopathic effect by MTT assay; conditions: Human immunodeficiency virus 1, NL4.3, MT4; method in brief: as §1
[12] = test system: Human immunodeficiency virus 1; test: Antiviral activity against HIV 1 RIN HIV 1 RIN harboring integrase gene infected in MT-4 cells assessed as inhibition of virus-induced cytopathic effect by MTT assay after 60 passages selected in presence of compound; conditions: Human immunodeficiency virus 1, RIN, MT4; method in brief: as §1
[13] = test system: Human immunodeficiency virus 1; test: Antiviral activity against HIV 1 3B infected in MT-4 cells assessed as inhibition of virus-induced cytopathic effect by MTT assay selected after 50 passages in presence of compound; conditions: Human immunodeficiency virus 1, 3B, MT4
Method in brief: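 Selected strains came from serial passage of HIV-1(IIIB) in MT-4 cells, started at MOI 0.01 with drug at 0.005 µM. Cultures were checked for CPE every 3 to 4 days. Supernatant from CPE-positive cultures went onto fresh cells at equal or higher drug concentration; cultures without breakthrough were subcultured at the same concentration. Susceptibility was tested by the MT-4/MTT CPE assay.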

SMILES | EC50 [1] [µM] | EC50 [2] [µM] | EC50 [3] [µM] | EC50 [4] [µM] | EC50 [5] [µM] | EC50 [6] [µM] | EC50 [7] [µM] | EC50 [8] [µM] | EC50 [9] [µM] | EC50 [10] [µM] | EC50 [11] [µM] | EC50 [12] [µM] | IC50 [13] [µM]
COc1cccc2c1c(C(=O)/C=C(\O)C(=O)O)cn2Cc1ccc(F)cc1 | 1.86 | 3.61 | 0.39 | 0.56 | 0.52 | 0.32 | 0.49 | 1.08 | 0.44 | 1.89 | 0.66 | 2.61 | 
Cc1ccnc2c1NC(=O)c1cccnc1N2C1CC1 [NEVIRAPINE] | 0.35 | 0.31 | 0.46 |  |  |  |  | 0.15 | 0.17 | 0.38 |  | 0.15 | 
CC(C)c1nc(CN(C)C(=O)N[C@H](C(=O)N[C@@H](Cc2ccccc2)C[C@H](O)[C@H](Cc2ccccc2)NC(=O)OCc2cncs2)C(C)C)cs1 [RITONAVIR] | 0.069 | 0.06 | 0.055 | 0.13 | 0.039 | 0.06 | 0.09 | 0.042 | 0.043 | 0.069 | 0.058 | 0.041 | 
Cc1nnc(C(=O)NC(C)(C)c2nc(C(=O)NCc3ccc(F)cc3)c(O)c(=O)n2C)o1 |  |  |  | 0.005 | 0.01 | 0.007 | 0.009 | 0.025 | 0.006 |  | 0.015 | 0.068 | 
COc1cc2c(cc1Cc1cccc(Cl)c1F)c(=O)c(C(=O)O)cn2[C@H](CO)C(C)C | 0.05 | 0.077 | 0.001 | 0.0007 | 0.015 | 0.0006 | 0.0009 | 0.018 | 0.0007 | 0.033 | 0.012 | 0.059 | 
Cc1cn([C@H]2C[C@H](N=[N+]=[N-])[C@@H](CO)O2)c(=O)[nH]c1=O [ZIDOVUDINE] | 0.004 | 0.007 | 0.018 | 0.007 | 0.022 | 0.005 | 0.006 | 0.022 | 0.018 | 0.018 | 0.007 | 0.022 | 
c1cc(CN2CCCNCCNCCCNCC2)ccc1CN1CCCNCCNCCCNCC1 [PLERIXAFOR] | 0.028 | 0.056 | 0.034 |  | 0.008 |  |  | 0.008 | 0.014 | 0.049 |  | 0.008 | 
O=C(NCc1ccc(F)cc1)c1nc(N2CCCCS2(=O)=O)c2cccnc2c1O | 0.17 | 0.55 | 0.005 | 0.004 | 0.018 | 0.004 | 0.007 | 0.064 | 0.004 | 0.11 | 0.073 | 0.19 | 1.1
